We go through 20 compounds from ChEMBL document CHEMBL3102803, “Design, synthesis, and biological evaluation of novel piperidine-4-carboxamide derivatives as potent CCR5 inhibitors” (Eur J Med Chem, 2014).

In general, IC50 refers to the concentration that gives 50% inhibition. As a reminder, the half-life is how long it takes for the measured level to halve. Read a high half-life as slow loss. The term inhibition denotes the drop in the measured response relative to a control, in per cent. Lower therefore signals a weak effect. One may read the clearance as a measure of how efficiently the substance is removed, as volume per time. A low value points to inefficient removal. As a reminder, the CL/F is the apparent clearance, not corrected for the fraction that reaches the circulation. By bioavailability is commonly meant dose-corrected exposure relative to a reference, in per cent. One may read the AUC(0-t) as the area under the concentration-time curve up to a stated or last time point.

Data set [1] concerns the target T1, C-C chemokine receptor type 5 (Homo sapiens, UniProt P51681). As to the kind of experiment: Inhibition of CCR5 (unknown origin) expressed in CHO cells assessed as inhibition of RANTES-induced intracellular Ca2+ mobilization after 10 mins by Fluo-4 AM staining-based fluorescence assay. The data set is classed as functional, cell-based.
For a further data set, the system named is HEK293. Description: Cytotoxicity against HEK293 cells at 50 uM after 7 hrs by CCK-8 assay. The data set is classed as cell-based. As to conditions: human, hek293, 7 h. The procedure, abridged: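 HEK293 cells at 5000 cells/well preincubated 24 h at 37 °C in 5% CO2, then exposed to compound for 7 h. CCK-8 reagent added, plates incubated a further 2 h at 37 °C, and absorbance read at […].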
For orientation: Tetrazolium dyes change colour on reduction, which living cells bring about.

Data set [2] is described as follows: Half life in Sprague-Dawley rat at 4 mg/kg, iv. The data set is classed as ADME, organism-based. Also noted: dose 4 mg/kg, route intravenous. The following applies: in vivo.
Another data set deals with hERG (KCNH2) (Homo sapiens, UniProt Q12809). Description: Inhibition of human ERG at 3 uM by patch clamp assay.
hERG (KCNH2), sequence (Q12809 whole entry): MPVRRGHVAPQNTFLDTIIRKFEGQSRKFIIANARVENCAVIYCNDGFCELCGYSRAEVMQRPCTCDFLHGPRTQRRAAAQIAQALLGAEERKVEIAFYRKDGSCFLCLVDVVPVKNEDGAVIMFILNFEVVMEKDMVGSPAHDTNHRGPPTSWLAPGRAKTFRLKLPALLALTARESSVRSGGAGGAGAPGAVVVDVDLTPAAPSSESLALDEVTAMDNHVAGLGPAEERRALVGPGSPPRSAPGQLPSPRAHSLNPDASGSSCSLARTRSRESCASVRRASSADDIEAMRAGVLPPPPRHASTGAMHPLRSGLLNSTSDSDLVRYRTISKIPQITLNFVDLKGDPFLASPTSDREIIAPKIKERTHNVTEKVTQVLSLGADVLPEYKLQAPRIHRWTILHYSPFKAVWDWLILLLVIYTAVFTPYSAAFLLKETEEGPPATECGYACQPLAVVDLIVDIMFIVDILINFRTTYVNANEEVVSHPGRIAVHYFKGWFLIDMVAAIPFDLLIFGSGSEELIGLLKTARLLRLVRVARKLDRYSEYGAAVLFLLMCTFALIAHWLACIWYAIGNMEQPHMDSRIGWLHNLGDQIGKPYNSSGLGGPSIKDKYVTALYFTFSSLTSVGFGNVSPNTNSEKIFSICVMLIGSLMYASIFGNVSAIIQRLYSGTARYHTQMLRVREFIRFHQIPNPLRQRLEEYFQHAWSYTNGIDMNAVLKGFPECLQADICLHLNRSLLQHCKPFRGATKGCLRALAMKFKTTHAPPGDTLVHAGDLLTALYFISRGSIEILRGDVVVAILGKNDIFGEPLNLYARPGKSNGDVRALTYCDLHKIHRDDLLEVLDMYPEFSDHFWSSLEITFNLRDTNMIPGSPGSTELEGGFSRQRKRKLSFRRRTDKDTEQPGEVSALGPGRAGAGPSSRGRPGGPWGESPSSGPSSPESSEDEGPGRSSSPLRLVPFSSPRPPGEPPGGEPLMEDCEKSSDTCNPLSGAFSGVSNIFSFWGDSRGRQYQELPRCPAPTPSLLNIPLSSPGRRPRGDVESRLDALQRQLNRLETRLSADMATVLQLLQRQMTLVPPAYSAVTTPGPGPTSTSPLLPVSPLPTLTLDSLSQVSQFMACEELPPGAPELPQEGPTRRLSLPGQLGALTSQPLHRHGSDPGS
Data set [3] can be described thus: Plasma clearance in Sprague-Dawley rat at 4 mg/kg, iv. Also noted: dose 4 mg/kg, route intravenous. In kind it is ADME, organism-based.
Data set [4] is described as follows: Plasma clearance in Sprague-Dawley rat at 25 mg/kg, po. In kind it is ADME, organism-based. Also noted: dose 25 mg/kg, route oral.
A short description of data set [5]: Oral bioavailability in Sprague-Dawley rat at 25 mg/kg. In kind it is ADME, organism-based. As to conditions: in vivo.
Data set [6] can be described thus: Volume of distribution at steady state in Sprague-Dawley rat at 4 mg/kg, iv. In kind it is ADME, organism-based. Also noted: dose 4 mg/kg, route intravenous. The following applies: in vivo, read-out: Vdss.
In the next data set the test system is Rattus norvegicus. Description: Volume of distribution at steady state in Sprague-Dawley rat at 25 mg/kg, po. In kind it is ADME, organism-based. The arrangement: dose 25 mg/kg, route oral. The following applies: in vivo.
A short description of data set [7]: Half life in Sprague-Dawley rat at 25 mg/kg, po. The data set is classed as ADME, organism-based. Also noted: dose 25 mg/kg, route oral. As to conditions: in vivo.
A short description of data set [8]: AUC (0 to 24 hrs) in Sprague-Dawley rat at 25 mg/kg, po. In kind it is ADME, organism-based. The arrangement: time < 24 hr, dose 25 mg/kg, route oral. As to conditions: plasma.
Data set [9] can be described thus: AUC (0 to 24 hrs) in Sprague-Dawley rat at 4 mg/kg, iv. As to conditions: plasma. In kind it is ADME, organism-based. Also noted: time < 24 hr, dose 4 mg/kg, route intravenous.
The subject of data set [10] is Human immunodeficiency virus 1. Description: Antiviral activity against HIV-1 infected in human SupT1 cells assessed as inhibition of viral infectivity after 48 hrs by luciferase reporter gene assay. The data set is classed as functional, organism-based. The following applies: Human immunodeficiency virus 1, SUP-T1, 48 h. Put shortly:
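Pseudovirions made by co-transfecting 293T cells with pNL-Luc-E- and pENV-R5. Supernatant collected at 48 h, filtered, and capsid protein quantified by p24 antigen-capture ELISA. SupT1 cells (1 × 10^5) infected with supernatant in the presence of compound, lysed 48 h post-infection, and firefly luciferase activity measured.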
On the technique in general: Reporter assays use an easily measured gene product as a stand-in for the process of interest.

Data set [11] addresses T1, C-C chemokine receptor type 5. As to the kind of experiment: Antagonist activity at CCR5 (unknown origin) expressed in CHO cell membranes assessed as inhibition of RANTES-stimulated [35S]-GTPgammaS binding after 1 hr by liquid scintillation counting analysis. The data set is classed as functional. Background: Binding of GTPγS marks nucleotide exchange on a G protein.

T1 sequence (P51681 whole entry): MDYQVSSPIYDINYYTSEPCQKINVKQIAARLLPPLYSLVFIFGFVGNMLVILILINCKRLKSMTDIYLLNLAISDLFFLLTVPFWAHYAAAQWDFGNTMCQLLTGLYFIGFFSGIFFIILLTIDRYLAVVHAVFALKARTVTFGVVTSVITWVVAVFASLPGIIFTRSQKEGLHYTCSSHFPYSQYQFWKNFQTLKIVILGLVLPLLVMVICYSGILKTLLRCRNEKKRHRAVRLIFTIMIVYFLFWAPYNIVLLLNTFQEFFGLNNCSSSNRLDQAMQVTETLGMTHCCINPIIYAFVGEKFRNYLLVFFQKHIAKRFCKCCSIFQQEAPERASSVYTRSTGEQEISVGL

Turning to `CCN(Cc1ccc(C)cc1)C(=O)C1CCN(CCCN(C(=O)C2CCN(C(C)=O)CC2)c2cccc(Cl)c2)CC1`, in data set [1], the 50% inhibitory concentration (IC50) was determined as 202 nM. Besides, the Activity entry in the data set with HEK293 is “Non-toxic”.

Regarding `CCN(Cc1ccc(F)cc1)C(=O)C1CCN(CCCN(C(=O)C2CCN(C(C)=O)CC2)c2cccc(Cl)c2)CC1`, in data set [1], the IC50 worked out at 320 nM. For the same compound, the Activity entry in the data set on HEK293 was “Non-toxic”.

`CCN(Cc1ccc(Cl)cc1)C(=O)C1CCN(CCCN(C(=O)C2CCN(C(C)=O)CC2)c2cccc(Cl)c2)CC1`: the concentration for half-maximal inhibition (IC50) in data set [1] was determined as 93.5 nM. Further, the Activity result in the data set on HEK293 is “Non-toxic”.

In the case of `CCN(Cc1ccc(C#N)cc1)C(=O)C1CCN(CCCN(C(=O)C2CCN(C(C)=O)CC2)c2cccc(Cl)c2)CC1`, the IC50 in data set [1] was found to be 473 nM. In the data set with HEK293, the Activity result is reported as “Non-toxic”.

Consider `CC(=O)N1CCC(C(=O)N(CCCN2CCC(C(=O)N(C)Cc3ccccc3)CC2)c2cccc(Cl)c2)CC1`, for which the IC50 in data set [1] is 64.1 nM. For the same compound, the Activity result in the data set with HEK293 is “Non-toxic”.

As for `CC(=O)N1CCC(C(=O)N(CCCN2CCC(C(=O)NCc3ccccc3)CC2)c2cccc(Cl)c2)CC1`, the half-life was 44.4 min in data set [2] and 42.6 min in [7]. In addition, the inhibition at 3 µM at hERG (KCNH2) was 15.2%. The half-inhibitory concentration (IC50) was determined as 25.7 nM in [1] and 73 nM in data set [10]. Besides, the clearance in [3] was 20.8 mL/min/kg. The compound also showed a CL/F in [4] of 148 mL/min/kg. In data set [5], this compound displayed a bioavailability of 15%. Also, in [6], the Vd was found to be 1.23 L/kg. This compound came in with a Vdss with Rattus norvegicus of 8.99 L/kg. For the same compound, in the data set with HEK293, the Activity entry is “Non-toxic”. In addition, the AUC(0-t) at 24 h in [8] is 3130 ng·h/mL; in [9] it was 3250 ng·h/mL.

`CC(=O)N1CCC(C(=O)N(CCCN2CCC(C(=O)NCc3ccc(F)cc3)CC2)c2cccc(Cl)c2)CC1`: the IC50 in [1] amounted to 35.5 nM. In addition, the Activity result with HEK293 is recorded as “Non-toxic”.

Turning to `CC(=O)N1CCC(C(=O)N(CCCN2CCC(C(=O)NCc3ccc(Cl)cc3)CC2)c2cccc(Cl)c2)CC1`, the concentration for half-maximal inhibition (IC50) in data set [1] came out at 25.5 nM; in [10], 94.1 nM. Further, in the data set on HEK293, the Activity result is on record as “Non-toxic”.

With `CC(=O)N1CCC(C(=O)N(CCCN2CCC(C(=O)NCc3ccc(C#N)cc3)CC2)c2cccc(Cl)c2)CC1`, the 50% inhibitory concentration (IC50) in data set [1] was determined as 75.3 nM. Further, the Activity result in the data set on HEK293 was “Non-toxic”.

Regarding `CC(=O)N1CCC(C(=O)N(CCCN2CCC(C(=O)Nc3ccccc3)CC2)c2cccc(Cl)c2)CC1`, in data set [1], the IC50 is over 1000 nM. The Activity result in the data set on HEK293 is given as “Non-toxic”.

With `CCN(C(=O)C1CCN(CCCN(C(=O)C2CCN(C(C)=O)CC2)c2cccc(Cl)c2)CC1)c1ccccc1`, the IC50 in data set [1] is over 1000 nM. Also, the Activity entry with HEK293 is “Non-toxic”.

Take `CC(=O)N1CCC(C(=O)N(CCCN2CCC(C(=O)NCCc3ccccc3)CC2)c2cccc(Cl)c2)CC1`: in data set [1], the IC50 stood at 76 nM. Moreover, the Activity entry in the data set on HEK293 is “Non-toxic”.

Regarding `CC(=O)N1CCC(C(=O)N(CCCN2CCC(C(=O)NCCc3ccc(F)cc3)CC2)c2cccc(Cl)c2)CC1`, in data set [1], the half-maximal inhibitory concentration (IC50) worked out at 197 nM. In the data set on HEK293, the Activity result is given as “Non-toxic”.

As to `CC(=O)N1CCC(C(=O)N(CCCN2CCC(C(=O)NCCc3ccc(Cl)cc3)CC2)c2cccc(Cl)c2)CC1`, the half-inhibitory concentration (IC50) in [1] is 86.7 nM. Also, the Activity entry in the data set on HEK293 is “Non-toxic”.

For `CCN(CCc1ccccc1)C(=O)C1CCN(CCCN(C(=O)C2CCN(C(C)=O)CC2)c2cccc(Cl)c2)CC1`, in data set [1], the concentration for half-maximal inhibition (IC50) was 26.4 nM. For the same compound, the Activity entry in the data set with HEK293 is “Non-toxic”.

With `CCN(CCc1ccc(F)cc1)C(=O)C1CCN(CCCN(C(=O)C2CCN(C(C)=O)CC2)c2cccc(Cl)c2)CC1`, the 50% inhibitory concentration (IC50) in data set [1] worked out at 152 nM. In addition, in the data set on HEK293, the Activity entry is given as “Non-toxic”.

With `CCN(CCc1ccc(Cl)cc1)C(=O)C1CCN(CCCN(C(=O)C2CCN(C(C)=O)CC2)c2cccc(Cl)c2)CC1`, the half-inhibitory concentration (IC50) in data set [1] came out at 126 nM. In addition, the Activity result in the data set with HEK293 is listed as “Non-toxic”.

`CCN(C(=O)Cc1ccccc1)C1CCN(CCCN(C(=O)C2CCN(C(C)=O)CC2)c2cccc(Cl)c2)CC1`: the values for the half-maximal inhibitory concentration (IC50) in data set [1] and in data set [11] were 252 nM and 7 nM, respectively.

As for `CCN(Cc1ccccc1)C(=O)C1CCN(CCCN(C(=O)C2CCN(C(C)=O)CC2)c2cccc(Cl)c2)CC1`, the 50% inhibitory concentration (IC50) in data set [1] worked out at 525 nM. Also, the Activity result in the data set on HEK293 is “Non-toxic”.

With `Cc1nnc(C(C)C)n1[C@H]1C[C@H]2CC[C@@H](C1)N2CC[C@H](NC(=O)C1CCC(F)(F)CC1)c1ccccc1` [MARAVIROC], the concentration for half-maximal inhibition (IC50) in [10] is 1.1 nM.
